From ChEMBL document CHEMBL1150416, “Design, synthesis and spectroscopic studies of resveratrol aliphatic acid ligands of human serum albumin” (Bioorg Med Chem, 2008)

Tests used:
Albumin [1] = molecular target: T1, Albumin (Homo sapiens, UniProt P02768); assay: Binding affinity to human serum albumin at 4 uM by fluorescence enhancing measurement; assay type: ADME; conditions: isolated protein
Procedure, shortened: (§1)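 HSA binding was read as the resveratrol-moiety fluorescence at 388 nm. The compound was fixed at 4 µM in 50 mM phosphate buffer, pH 7, with HSA either fixed at 4 µM or increased from 2 to 16 µM, at 298 K. Solutions were read 2 min after mixing against buffer/HSA blanks. Ka came from a non-linear fit of fluorescence versus [HSA].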

Albumin [2] = molecular target: T1, Albumin; assay: Binding affinity to human serum albumin assessed as decrease in UV absorbance by UV-vis measurement; assay type: ADME; parameters: scale not given: the % may be the effect or the level left; conditions: isolated protein
Procedure, shortened: (§2)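 The compound was held at 4 µM in 50 mM phosphate buffer, pH 7 (20 mM NaH2PO4 and 30 mM Na2HPO4), and HSA was added at increasing concentrations. UV–vis absorbance of the compound was read at 318 nm, 2 min after thorough mixing. Buffers without HSA and with matching HSA levels served as blanks. Each compound solution was used only once.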

Albumin [3] = molecular target: T1, Albumin; assay: Binding affinity to human serum albumin by fluorescence quenching measurement; assay type: ADME; conditions: isolated protein
Procedure, shortened: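 HSA intrinsic (Trp) fluorescence quenching at 298 K in 50 mM phosphate buffer, pH 7. HSA was held at a fixed level while compound amounts were increased. Excitation 280 nm, emission recorded 290–360 nm, intensity taken at 350 nm; samples read 2 min after mixing, with buffer blanks. Ka was obtained by fitting the modified Stern–Volmer equation.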

[4] = Aqueous solubility assessed per 100 g in pure water; conditions: pH 7
[5] = Solubility in phosphate buffer assessed per 100 g at pH 7; assay type: physicochemical
Procedure, shortened: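 Excess solid stirred 1 h with pure water or 50 mM phosphate buffer (pH 7; 20 mM NaH2PO4 + 30 mM Na2HPO4) in a sealed dual-wall flask held at 295 K by circulating water. The solid was removed by two 2-min centrifugations. Dissolved content was read by UV–vis at 304 nm and converted using an extinction coefficient of 33,913 M-1 cm-1.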

Albumin [6] = molecular target: T1, Albumin; assay: Binding affinity to human serum albumin at 4 uM by UV-vis measurement; assay type: ADME; procedure, shortened: as §2
Albumin [7] = molecular target: T1, Albumin; assay: Binding affinity to human serum albumin assessed as increase in drug-induced fluorescence at 4 uM by fluorescence enhancing measurement; assay type: ADME; conditions: isolated protein; procedure, shortened: as §1
[8] = Solubility in over saturated phosphate buffer assessed per 100 g at pH 7 after 2 mins; assay type: physicochemical; conditions: pH 7, 2 min
Procedure, shortened: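 Over-saturated solution made by tapping a suspension in 50 mM phosphate buffer (pH 7) for 2 min at 295 K. Content was read by UV–vis at 304 nm and converted using an extinction coefficient of 33,913 M-1 cm-1.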

T1 sequence (P02768 whole entry): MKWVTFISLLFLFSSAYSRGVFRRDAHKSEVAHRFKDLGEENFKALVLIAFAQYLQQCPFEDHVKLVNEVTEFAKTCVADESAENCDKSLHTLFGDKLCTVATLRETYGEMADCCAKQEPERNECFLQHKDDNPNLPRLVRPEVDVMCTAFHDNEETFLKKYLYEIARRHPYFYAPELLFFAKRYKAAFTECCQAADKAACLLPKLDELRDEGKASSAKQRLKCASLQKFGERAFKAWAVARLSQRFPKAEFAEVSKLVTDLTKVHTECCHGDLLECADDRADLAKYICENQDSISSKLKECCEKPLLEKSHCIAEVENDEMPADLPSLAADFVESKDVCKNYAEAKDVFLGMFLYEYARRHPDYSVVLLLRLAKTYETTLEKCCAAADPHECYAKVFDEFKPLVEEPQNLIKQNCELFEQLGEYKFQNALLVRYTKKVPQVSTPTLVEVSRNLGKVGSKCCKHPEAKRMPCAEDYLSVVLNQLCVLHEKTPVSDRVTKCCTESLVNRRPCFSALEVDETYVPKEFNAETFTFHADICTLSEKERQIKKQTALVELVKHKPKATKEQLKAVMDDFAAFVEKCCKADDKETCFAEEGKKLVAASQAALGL

O=C(O)CCCCCOc1ccc(/C=C/c2cc(O)cc(O)c2)cc1 [RESVERATROL HEXANOIC ACID]
Ka (Albumin [1]): 31.2 ×10⁵ /M | Activity (Albumin [2]): 20% | Ka (Albumin [3]): 67 ×10⁵ /M | solubility [4]: 4.52 mg | solubility [5]: 10.54 mg | Kd (Albumin [6]): 382 nM | Ka (Albumin [6]; human, isolated protein, 4 µM): 26.2 ×10⁵ /M

CCOC(=O)COc1ccc(/C=C/c2cc(O)cc(O)c2)cc1
Ka (Albumin [3]): 1.14 ×10⁵ /M | solubility [4]: 1.93 mg | solubility [5]: 1.4 mg

COC(=O)CCCCCOc1ccc(/C=C/c2cc(O)cc(O)c2)cc1
Ka (Albumin [3]): 3.05 ×10⁵ /M | solubility [4]: 0.032 mg | solubility [5]: 0.085 mg

O=C(O)COc1ccc(/C=C/c2cc(O)cc(O)c2)cc1
Activity (Albumin [7]): 50% | solubility [8]: 867.8 mg | Ka (Albumin [3]): 2.95 ×10⁵ /M | solubility [4]: 80.91 mg | solubility [5]: 313.8 mg

Oc1ccc(/C=C/c2cc(O)cc(O)c2)cc1 [RESVERATROL]
Ka (Albumin [3]): 1.64 ×10⁵ /M | solubility [4]: 3.24 mg | solubility [5]: 3.24 mg
